For experiment [1], the system named is Cutibacterium acnes. Put plainly: Antimicrobial activity against Propionibacterium acnes after 48 hrs by agar plate dilution method. In kind it is functional. Put shortly: (§1)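 Strains cultured at 37 °C in soybean–casein digest broth; activity determined by agar plate dilution (described alongside broth microtiter dilution), read after 48 h incubation at 37 °C.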

In experiment [2] the test system is Staphylococcus aureus. Put plainly: Antimicrobial activity against Staphylococcus aureus after 48 hrs by agar plate dilution method. In kind it is functional. Put shortly:
as §1

The subject of experiment [3] is Bacillus subtilis. Nature of the experiment: Antimicrobial activity against Bacillus subtilis after 48 hrs by agar plate dilution method. In kind it is functional. The essentials:
as §1

Experiment [4] relates to Staphylococcus epidermidis. Put plainly: Antimicrobial activity against Staphylococcus epidermidis after 48 hrs by agar plate dilution method. In kind it is functional. The essentials:
as §1

Experiment [5] in a line: Inhibition of testosterone-5-alpha-reductase at 50 ug/mL.
Experiment [6] is described as follows: Inhibition of testosterone-5-alpha-reductase at 100 ug/mL.
A short description of experiment [7]: Inhibition of testosterone-5-alpha-reductase at 200 ug/mL.
Experiment [8] in a line: Displacement of [3H]DHT from 5-alpha-dihydrotestosterone receptor at 50 ug/mL. On the technique in general: Loss of bound radioactivity is the signal in a displacement assay; it reports binding, not function.
Experiment [9] can be described thus: Displacement of [3H]DHT from 5-alpha-dihydrotestosterone receptor at 100 ug/mL.
Experiment [10] can be described thus: Displacement of [3H]DHT from 5-alpha-dihydrotestosterone receptor at 200 ug/mL.

The values that follow come from ChEMBL document CHEMBL1144146, “Antibacterial and antiandrogen flavonoids from Sophora flavescens” (1999).

Values after ≈ are worked out from the molar mass of the structure shown.

What is called MIC is the lowest concentration found to suppress growth. Low values mean greater potency, high ones weaker potency. Usually inhibition stands for the change of the read-out against control, counted positive when it falls.

Take `C=C(C)C(CC=C(C)C)Cc1c(O)cc(OC)c2c1O[C@H](c1ccc(O)cc1)CC2=O` (some centres not stated) [KUSHENOL U]: the MIC in experiment [1], in experiment [2], in experiment [3] and in experiment [4] was 10 µg/mL (≈ 23.7 µM) each time. Besides, the figures for the inhibition in [5], in [6] and in [7] were 7.4%, 50.3% and 84.4%, respectively. Besides, the results for the Activity in [8], in experiment [9] and in experiment [10] were 52.6%, 85.1% and 96.9%, respectively.
For the molecule `C=C(C)C(CC=C(C)C)Cc1c(O)cc(OC)c2c1O[C@H](c1ccc(O)cc1OC)CC2=O` (some centres not stated), the minimal inhibitory concentration (MIC) in [1] was 25 µg/mL (≈ 55.2 µM); in experiment [2], 2.5 µg/mL (≈ 5.52 µM); in experiment [3], 2.5 µg/mL (≈ 5.52 µM); in experiment [4], 10 µg/mL (≈ 22.1 µM). Moreover, the inhibition in [5] amounted to 34.1%; in experiment [6] it was 79.3%; in experiment [7], 94.7%. The Activity in [8] was determined as 73.7%; in [9], 58.9%; in experiment [10], 58.4%.
Regarding `C=C(C)C(CC=C(C)C)Cc1c(O)cc(OC)c2c1O[C@H](c1ccc(O)cc1O)[C@@H](O)C2=O` (some centres not stated), the inhibition was 14% in experiment [5], 50.9% in experiment [6] and 85.1% in [7]. Further, the Activity in experiment [8] is 60.2%; in [9], 81.4%; in experiment [10] it was 84.2%.
Take `COc1cc(C2CC(=O)c3c(O)cc(O)c(CC=C(C)C)c3O2)c(O)cc1O` (racemic) [KUSHENOL W]: the MIC in experiment [2] and in [3] was 10 µg/mL (≈ 25.9 µM) in each case.
For `CC1(C)C=Cc2c(ccc3c2OC[C@@H](c2ccc(O)cc2O)C3)O1`, the inhibition was determined as 32.5% in [5] and 84.3% in experiment [6]. Moreover, the values for the Activity in experiment [8] and in experiment [9] were 63.2% and 88.2%, respectively.
Consider `C=C(C)C(CC=C(C)C)Cc1c(O)cc(OC)c2c1O[C@H](c1ccc(O)cc1O)CC2=O` (some centres not stated) [KURARINONE], for which the MIC in experiment [2] and in experiment [3] was 2.5 µg/mL (≈ 5.7 µM) each time. Besides, the inhibition was 0.7% in experiment [5], 40.5% in experiment [6] and 93.8% in experiment [7]. The figures for the Activity in experiment [8], in [9] and in experiment [10] were 61.1%, 89.2% and 88%, respectively.
On to `C=C(C)C(CC=C(C)C)Cc1c(O)cc(O)c2c1O[C@H](c1ccc(O)cc1O)[C@@H](O)C2=O` (some centres not stated) [KUSHENOL X], for which the MIC in [2] and in [3] was 10 µg/mL (≈ 22.7 µM) in each case. Further, the inhibition in experiment [5] came out at 30.9%; in experiment [6] it was 84.5%; in experiment [7], 96.4%. Besides, the figures for the Activity in experiment [8], in experiment [9] and in experiment [10] were 68.9%, 90.5% and 88.6%, respectively.
For `CC(C)=CCC(Cc1c(O)cc(O)c2c1O[C@H](c1ccc(O)cc1O)CC2=O)C(C)CO` (some centres not stated) [KUSHENOL Q], the MIC in experiment [2] and in experiment [3] was 5 µg/mL (≈ 11.3 µM) in each case. The inhibition in experiment [5] was found to be 0.9%; in experiment [6], 34.8%; in experiment [7], 88.5%. The figures for the Activity in experiment [8], in experiment [9] and in experiment [10] were 66.1%, 82.4% and 92.7%, respectively.
Take `C=C(C)C(CC=C(C)C)Cc1c(O)cc(O)c2c1O[C@H](c1ccccc1O)CC2=O` (some centres not stated): the MIC in [1] was 10 µg/mL (≈ 24.5 µM); in experiment [2], 5 µg/mL (≈ 12.2 µM); in experiment [3] it was 2.5 µg/mL (≈ 6.12 µM); in experiment [4], 5 µg/mL (≈ 12.2 µM). For the same molecule, the inhibition in experiment [5] was determined as 21.9%; in experiment [6] it was 51.4%; in experiment [7] it was 77.3%. The Activity in [8] was found to be 60.1%; in [9], 89.3%; in experiment [10] it was 89.6%.
`CC(C)=CCc1c(O)cc(O)c2c1O[C@H](c1ccc(O)cc1O)CC2=O` [LEACHIANONE G]: the MIC amounted to 5 µg/mL (≈ 14 µM) in experiment [2] and 2.5 µg/mL (≈ 7.02 µM) in experiment [3]. The figures for the inhibition in [5], in [6] and in [7] were 25.3%, 80.5% and 89.9%, respectively. Further, the figures for the Activity in experiment [8], in experiment [9] and in experiment [10] were 74.2%, 84.8% and 94.5%, respectively.
On to `C=C(C)C(CCC(C)(C)O)Cc1c(O)cc(O)c2c1O[C@H](c1ccc(O)cc1O)CC2=O` (some centres not stated), for which the inhibition in experiment [5] stood at 3.5%; in [6] it was 41.3%; in experiment [7], 82.2%. Moreover, the Activity came to 43.9% in experiment [8], 75.4% in experiment [9] and 83% in [10].
For the molecule `C=C(C)C(CCC(C)(C)O)Cc1c(O)cc(OC)c2c1O[C@H](c1ccc(O)cc1O)CC2=O` (some centres not stated), the inhibition in [5] is -1%; in [6], -0.2%; in [7], 11.9%. For the same molecule, the Activity amounted to 15.5% in experiment [8], 27.9% in experiment [9] and 65.8% in [10].
Consider `CC(C)=CCc1c(O)cc(O)c2c1O[C@H](c1ccccc1O)CC2=O` [KUSHENOL S], for which the MIC in [2] and in experiment [3] was 5 µg/mL (≈ 14.7 µM) in each case. The inhibition in [5] was 7.3%; in experiment [6], 22.9%; in [7] it was 37.4%. Besides, the Activity in experiment [8] was 37.8%; in experiment [9], 47.7%; in experiment [10], 70%.
Regarding `C=C(C)[C@H](CCC(C)(C)O)Cc1c(O)cc(O)c2c1O[C@H](c1ccccc1O)CC2=O`, the inhibition in [5] came to 3.2%; in experiment [6], 54.8%; in [7], 95.4%. In addition, the values for the Activity in experiment [8], in experiment [9] and in experiment [10] were 35%, 84.9% and 89.2%, respectively.
Consider `COc1cc([C@@H]2CC(=O)c3c(cc(O)c(CC=C(C)C)c3O)O2)c(O)cc1O` [KUSHENOL V], for which the MIC in experiment [2] and in [3] was 10 µg/mL (≈ 25.9 µM) in each case.
Regarding `C=C(C)C(CC=C(C)C)Cc1c(O)cc(O)c2c1O[C@H](c1ccc(O)cc1O)CC2=O` (some centres not stated), the MIC in [1] came to 10 µg/mL (≈ 23.6 µM); in experiment [2], 2.5 µg/mL (≈ 5.89 µM); in [3], 2.5 µg/mL (≈ 5.89 µM); in [4], 10 µg/mL (≈ 23.6 µM). Besides, the values for the inhibition in experiment [5], in experiment [6] and in experiment [7] were 51.4%, 86.4% and 94.2%, respectively. The Activity in experiment [8] came to 80.3%; in [9] it was 85.8%; in [10], 90.1%.
Turning to `C=C(C)C(CC=C(C)C)Cc1c(O)cc(OC)c2c1O[C@H](c1ccccc1O)CC2=O` (some centres not stated) [KUSHENOL R], the MIC in experiment [1] was 10 µg/mL (≈ 23.7 µM); in [2], 5 µg/mL (≈ 11.8 µM); in [3], 2.5 µg/mL (≈ 5.92 µM); in [4], 5 µg/mL (≈ 11.8 µM). For the same molecule, the inhibition in [5] was determined as 4.1%; in experiment [6], 23.6%; in experiment [7], 73.5%. Besides, the Activity in [8] is 27.3%; in experiment [9], 67.5%; in [10], 82.4%.
